Laboratory results as given in ChEMBL document CHEMBL1124746, “Synthesis and antitumor evaluation in mice of certain 7-deazapurine (pyrrolo[2,3-d]pyrimidine) and 3-deazapurine (imidazo[4,5-c]pyridine) nucleosides structurally related to sulfenosine, sulfinosine, and sulfonosine” (1990).

Legend:
[1] = tested on: L1210; experiment: Tested for percent of L1210 cells killed by dose 288 mg/kg administered intraperitoneally; type: functional, Mus musculus; settings: route intraperitoneal
Summary of the method: (§1)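 Female BDF1 mice (~18 g) were inoculated ip on day 0 with 1 × 10⁶ murine L1210 leukemia cells. They got a single ip bolus 24 h later of drug freshly dissolved in water, at 0.01 mL/g body weight. Controls received saline. The percentage of cells killed was estimated from residual leukemia body burden, using inoculum-response data relating inoculum size to postinoculation life span.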

[2] = tested on: L1210; experiment: Tested for post inoculation lifespan in L1210-inoculated mice at dose 288 mg/kg administered intraperitoneally; type: functional, Mus musculus; settings: route intraperitoneal
Summary of the method: (§2)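 Female BDF1 mice (~18 g) were inoculated ip on day 0 with 1 × 10⁶ L1210 cells and treated once ip 24 h later with drug in water (0.01 mL/g); saline controls. Groups had six mice. %T/C = mean life span treated / mean life span control × 100, with T/C ≥ 125 taken as significant. Deaths were assigned to leukemia or drug toxicity by timing and necropsy.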

[3] = tested on: L1210; experiment: Tested for post inoculation lifespan in L1210-inoculated mice at dose 173 mg/kg administered intraperitoneally; type: functional, Mus musculus; settings: route intraperitoneal; summary of the method: as §2
[4] = tested on: L1210; experiment: Tested for percent of L1210 cells killed by dose 173 mg/kg administered intraperitoneally; type: functional, Mus musculus; settings: route intraperitoneal; summary of the method: as §1
[5] = tested on: L1210; experiment: Tested for percent of L1210 cells killed by dose 62 mg/kg administered intraperitoneally; type: functional, Mus musculus; settings: route intraperitoneal; summary of the method: as §1
[6] = tested on: L1210; experiment: Tested for post inoculation lifespan in L1210-inoculated mice at dose 62 mg/kg administered intraperitoneally; type: functional, Mus musculus; settings: route intraperitoneal; summary of the method: as §2
[7] = tested on: L1210; experiment: Tested for percent of L1210 cells killed by dose 104 mg/kg administered intraperitoneally; type: functional, Mus musculus; settings: route intraperitoneal; summary of the method: as §1
[8] = tested on: L1210; experiment: Tested for post inoculation lifespan in L1210-inoculated mice at dose 104 mg/kg administered intraperitoneally; type: functional, Mus musculus; settings: route intraperitoneal; summary of the method: as §2
[9] = tested on: L1210; experiment: Tested for post inoculation lifespan in L1210-inoculated mice at dose 480 mg/kg administered intraperitoneally; type: functional, Mus musculus; settings: route intraperitoneal; summary of the method: as §2
[10] = tested on: L1210; experiment: Tested for percent of L1210 cells killed by dose 480 mg/kg administered intraperitoneally; type: functional, Mus musculus; settings: route intraperitoneal; summary of the method: as §1
[11] = tested on: L1210; experiment: Tested for percent of L1210 cells killed by dose 173 mg/kg administered intraperitoneally; settings: Mus musculus, route intraperitoneal
[12] = tested on: L1210; experiment: Tested for percent of L1210 cells killed by dose 800 mg/kg administered intraperitoneally; type: functional, Mus musculus; settings: route intraperitoneal; summary of the method: as §1
[13] = tested on: L1210; experiment: Tested for post inoculation lifespan in L1210-inoculated mice at dose 800 mg/kg administered intraperitoneally; type: functional, Mus musculus; settings: route intraperitoneal; summary of the method: as §2
[14] = tested on: L1210; experiment: Tested for post inoculation lifespan in L1210-inoculated mice at dose 37 mg/kg administered intraperitoneally; type: functional, Mus musculus; settings: route intraperitoneal; summary of the method: as §2
[15] = tested on: L1210; experiment: Tested for percent of L1210 cells killed by dose 37 mg/kg administered intraperitoneally; type: functional, Mus musculus; settings: route intraperitoneal; summary of the method: as §1

SMILES: NS(=O)(=O)c1ncnc2c1ccn2[C@H]1C[C@H](O)[C@@H](CO)O1
- Cells killed [1]: 67.94%
- T/C [2]: 113%

SMILES: Nc1nc([S+](N)[O-])c2ccn([C@@H]3C[C@@H](O)[C@H](CO)O3)c2n1 (stereo partly drawn)
- T/C [3]: 100%
- Cells killed [4]: 0%

SMILES: OC[C@H]1O[C@@H](n2ccc3c(S)ncnc32)C[C@@H]1O
- Cells killed [5]: 0%
- T/C [6]: 96%

SMILES: NSc1ncnc2c1ccn2[C@H]1C[C@H](O)[C@@H](CO)O1
- Cells killed [7]: 2%
- T/C [8]: 101%

SMILES: N[S+]([O-])c1ncnc2c1ccn2[C@@H]1C[C@@H](O)[C@H](CO)O1 (stereo partly drawn)
- T/C [9]: 112%
- Cells killed [10]: 60.59%

SMILES: NSc1nc(N)nc2c1ccn2[C@H]1C[C@H](O)[C@@H](CO)O1
- T/C [3]: 112%
- Cells killed [11]: 46.64%

SMILES: Nc1nc(S)c2ccn([C@H]3C[C@H](O)[C@@H](CO)O3)c2n1
- Cells killed [7]: 35.63%
- T/C [8]: 105%

SMILES: Nc1cc2c(ncn2C2O[C@H](CO)[C@@H](O)[C@H]2O)c(S)n1 (stereo partly drawn)
- Cells killed [7]: 0%
- T/C [8]: 93%

SMILES: Nc1nc([S+](N)[O-])c2ccn(C3O[C@H](CO)[C@@H](O)[C@H]3O)c2n1 (stereo partly drawn)
- Cells killed [1]: 76.93%
- T/C [2]: 115%

SMILES: Nc1cc2c(ncn2C2O[C@H](CO)[C@@H](O)[C@H]2O)c([S+](N)[O-])n1 (stereo partly drawn)
- Cells killed [12]: 16.32%
- T/C [13]: 102%

SMILES: NSc1nc(N)cc2c1ncn2C1O[C@H](CO)[C@@H](O)[C@H]1O (stereo partly drawn)
- Cells killed [5]: 21.86%
- T/C [6]: 103%

SMILES: Nc1nc(S(N)(=O)=O)c2ccn(C3O[C@H](CO)[C@@H](O)[C@H]3O)c2n1 (stereo partly drawn)
- T/C [9]: 100%
- Cells killed [10]: 0%

SMILES: Nc1nc(S)c2ccn(C3O[C@H](CO)[C@@H](O)[C@H]3O)c2n1 (stereo partly drawn)
- T/C [14]: 90%
- Cells killed [15]: 0%

SMILES: NSc1nc(N)nc2c1ccn2C1O[C@H](CO)[C@@H](O)[C@H]1O (stereo partly drawn)
- Cells killed [7]: 66.6%
- T/C [8]: 111%
